The text below walks through data of PubChem BioAssay.

Usually viability stands for a read-out of living cells in per cent, often relative to untreated cells. In general, inhibition refers to the drop in the measured response relative to a control, in per cent.

Values without a mark were called inactive. Records with an inconclusive call do not appear. Calls of active or inactive are those of the source.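 The calls were made as follows, unless noted: active = viability at or below 27.92% in each of two runs, the all-compound median minus 4 SD; inconclusive = no clear call, values can overlap the other calls; inactive = the rest.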

Experiment [1] in a line: OD615 S. cerevisiae growth inhibition, permissive medium, pilot counter-assay, permissive growth control for S. cerevisiae lifespan shortening project (AID 705;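 active = growth inhibition above 25% in both replicates, a cutoff set 3 SD above the mean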). Conditions: OD615, 24 h, at 10 µM, active compounds read high. In outline:
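Material: engineered DeaD yeast; Compound: one dose 10 µM, DMSO 0.25% final; Detection: absorbance (optical density) at 615 nm; Buffer or medium: permissive raffinose/galactose medium; Timing: 24 h exposure, 30 °C.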

Experiment [2] can be described thus: Restrictive medium S. cerevisiae growth inhibition, OD615, pilot screen of yeast lifespan reduction project, restrictive growth control (AID 706;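 active = growth inhibition above a set limit, 3 SD over mean compound inhibition, in both replicates, cut at about 43% in these data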;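 also: modified DeaD lifespan yeast strain shifted to restrictive glucose medium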). The following applies: OD615, 48 h, at 10 µM, active compounds read high. The gist of the method:
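Buffer or medium: restrictive glucose medium (CSMM-D); test system: modified S. cerevisiae; doses: single dose of 10 µM compound final, 0.25% DMSO; schedule: 48 h compound exposure at 30 °C; detection: absorbance (optical density) measured at 615 nm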

The nature of experiment [3]: viability gain of MRP-1-high H69AR cells under doxorubicin, pilot screen, MRP-1 activator project, CellTiter-Glo, duplicate (AID 807;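 active = viability increase at or above a cutoff of the median across tested compounds plus 3 SD, cut at about 8.5% in these data, passing the limit was not always enough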;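 also: compound pretreatment 18-22 h then 72 h combined with doxorubicin; 0% = doxorubicin alone and 100% = vehicle without doxorubicin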). Conditions: H69AR viability with doxorubicin, CellTiter-Glo luminescence; at 10 µM; active compounds read high. For orientation: ATP-based viability assays read luminescence as a measure of living cells.
A short description of experiment [4]: growth suppression of beta-catenin knockout HCT116, pilot screen, human colon tumor cells (AID 823;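 active = cell viability at or below a set limit in both duplicate runs, the limit being the all-compound median minus 4 SD, cut at about 23% in these data, passing the limit was not always enough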;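 also: 0% = wells killed by 20 µM Hyamine and 100% = untreated DMSO cell wells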). The following applies: CellTiter-Glo, 60 h, at 10 µM, active compounds read low.
The nature of experiment [5]: growth suppression of PTEN-deleted HCT116, pilot screen, cell-based, HCT116 clonal line, CellTiter-Glo (AID 824).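 Also: 0% = 20 µM Hyamine control and 100% = vehicle cell control.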 The following applies: 60 h, at 10 µM, active compounds read low.
A short description of experiment [6]: inhibitors of the yeast RAM network, pilot screen, dse1pr::URA3 reporter, 5-FOA selection (AID 869;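 active = inhibition over a set limit, the all-compound mean plus 3 SD, in both replicate runs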;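 also: 0% = DMSO wells with no growth and 100% = 10 µM 1-NA-PP1 with full growth; RAM network block rescues cells from 5-FOA so hits raise OD615 growth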). The following applies: S. cerevisiae dse1pr::URA3 5-FOA growth, OD615, 2 d; at 10 µM; active compounds read high; strain carries analog-sensitive mutant Cbk1 kinase.
Experiment [7] can be described thus: RAM signaling pathway blockade in yeast – S. cerevisiae, Pdr1DBD-CYC8 efflux-inhibited sensitized strain, primary screen (AID 1298;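 active = RAM network inhibition above 8.4% in each of two replicates, 3 SD over the compound average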;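 also: 0% = DMSO untreated cells without growth and 100% = 10 µM 1-NA-PP1 full growth; higher means more yeast growth rescued from 5-FOA killing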). Conditions: S. cerevisiae cbk1-as DSE1-URA3 strain, 5-FOA growth OD615, 2 d; at 50 µM; active compounds read high.

`COc1ccc(-n2c(C)nc3c(cnn3-c3ccc(C)c(C)c3)c2=O)cc1`: the growth inhibition in experiment [1] was -13.7%; in experiment [2], 8.51%. Further, in experiment [3], the viability increase was 2.3%. Besides, the figures for the viability in experiment [4] and in experiment [5] were 86% and 79%, respectively. The inhibition in experiment [6] is 2.09%. In addition, the RAM network inhibition in experiment [7] is 5.89%.
Take `COc1ccccc1N1CCN(c2nc(N)c(C#N)c(CC#N)c2C#N)CC1`: the growth inhibition was -1.4% in experiment [1] and -0.44% in experiment [2]. Further, the viability increase in experiment [3] is 2.45%. For the same molecule, the viability in experiment [4] was 96.7%; in experiment [5], 86.3%. The inhibition in experiment [6] was 1.54%. In addition, the RAM network inhibition in experiment [7] is 3.57%.
For the molecule `Cc1cc(-c2nc3ncccc3o2)ccc1NC(=O)CC(C)C`, the growth inhibition in experiment [1] is -3.98%; in experiment [2], -5.53%. Besides, the viability increase in experiment [3] was -0.17%. Further, the values for the viability in experiment [4] and in experiment [5] were 108% and 90%, respectively. In addition, the inhibition in experiment [6] is 1.06%. Also, the RAM network inhibition in experiment [7] is 0.92%.
Turning to `CCOc1ccc(OCC)c(Nc2cc(C)nc3nc(C)nn23)c1`, the growth inhibition in experiment [1] is -13.3%; in experiment [2], -2.15%. Moreover, the viability increase in experiment [3] was -6.5%. Besides, the values for the viability in experiment [4] and in experiment [5] were 53.1% and 46.6%, respectively. Further, the inhibition in experiment [6] was 0.055%. Also, in experiment [7], the RAM network inhibition was 6.18%.
For the molecule `Cc1cc(/C=N/n2cnnc2)c(C)n1-c1ccc(C(=O)O)cc1`, the values for the growth inhibition in experiment [1] and in experiment [2] were 5.52% and -2.69%, respectively. Besides, the viability increase in experiment [3] was 1.76%. Besides, the results for the viability in experiment [4] and in experiment [5] were 102% and 99%, respectively. In addition, the inhibition in experiment [6] was 0.98%. Moreover, the RAM network inhibition in experiment [7] is 2.56%.
Regarding `COc1cc(-c2nnc(COc3ccc4cc(Br)ccc4c3)o2)cc(OC)c1OC`, the growth inhibition in experiment [1] is -10.6%; in experiment [2], -8.51%. Besides, the viability increase in experiment [3] was 0.27%. Also, the values for the viability in experiment [4] and in experiment [5] were 62.9% and 46.7%, respectively. The inhibition in experiment [6] is 0.505%. For the same molecule, in experiment [7], the RAM network inhibition was 3.67%.
On to `CCCCNC(=O)c1cc2c(=O)n3cccc(C)c3nc2n1C`, for which the growth inhibition in experiment [1] was -8.58%; in experiment [2], -6.39%. In addition, the viability increase in experiment [3] is -4.36%. The viability was 89.4% in experiment [4] and 87.5% in experiment [5]. The inhibition in experiment [6] is 0.93%. Further, the RAM network inhibition in experiment [7] is 2.87%.
With `CC(C)CCOc1cccc(C2c3c(oc4ccccc4c3=O)C(=O)N2CCCN2CCOCC2)c1` (stereo unspecified), the growth inhibition in experiment [1] was -3.75%; in experiment [2] it was -23.9%. For the same molecule, in experiment [3], the viability increase is -4.89%. Besides, the viability was 87.9% in experiment [4] and 84.2% in experiment [5]. Also, the inhibition in experiment [6] is 0.82%. The RAM network inhibition in experiment [7] is 6.7%.
As for `COC(=O)CSc1nc(C)cc(Oc2ccccc2)n1`, the growth inhibition is -8.61% in experiment [1] and -5.81% in experiment [2]. Moreover, the viability increase in experiment [3] was -1.76%. Besides, the viability in experiment [4] is 104%; in experiment [5] it was 95.8%. Further, the inhibition in experiment [6] is 1.48%. The RAM network inhibition in experiment [7] is 4.9%.
Regarding `CN(CP(=O)(O)C(O)c1ccccc1)S(C)(=O)=O` (stereo unspecified), the growth inhibition in experiment [1] was -4.82%; in experiment [2], -6.66%. Also, the viability increase in experiment [3] was 0.16%. Besides, the viability was 94.2% in experiment [4] and 93.4% in experiment [5]. Also, in experiment [6], the inhibition was 1.1%. In addition, in experiment [7], the RAM network inhibition was 1.86%.
For the molecule `CCOC(=O)CSc1nnc(CSc2nc(N)c3c(C)c(C)sc3n2)n1-c1ccccc1`, the growth inhibition in experiment [1] was 14.1%; in experiment [2], 53.5% (active). Also, in experiment [3], the viability increase was -2.13%. Besides, the viability in experiment [4] is 94.8%; in experiment [5], 96.2%. The inhibition in experiment [6] is 0.985%. The RAM network inhibition in experiment [7] is 5.21%.
`CCCCCCNS(=O)(=O)c1nc2nc(C)cc(C)n2n1`: the growth inhibition is -15.4% in experiment [1] and -13.1% in experiment [2]. In addition, the viability increase in experiment [3] was 2.63%. Further, the viability in experiment [4] and in experiment [5] was 104% throughout. Further, the inhibition in experiment [6] is 1.35%. In experiment [7], the RAM network inhibition was 1.21%.
Consider `Cc1oc(-c2ccc(Cl)cc2)nc1CS(=O)CC(=O)NCCN1CCCC1` (stereo unspecified), for which the growth inhibition is -4.58% in experiment [1] and -1.17% in experiment [2]. Besides, the viability increase in experiment [3] was -1.14%. Also, the viability is 91.1% in experiment [4] and 91.4% in experiment [5]. Besides, the inhibition in experiment [6] was 1.06%. Besides, the RAM network inhibition in experiment [7] was 8.14%.
Consider `CNC(=O)c1ccc2snnc2c1`, for which the results for the growth inhibition in experiment [1] and in experiment [2] were -8.38% and 5.12%, respectively. Moreover, in experiment [3], the viability increase was -1.54%. Moreover, the viability in experiment [4] is 107%; in experiment [5], 97.9%. In addition, the inhibition in experiment [6] is 0.52%. Further, the RAM network inhibition in experiment [7] is -0.47%.
Consider `O=C(NCc1cccs1)c1ccccc1F`, for which the figures for the growth inhibition in experiment [1] and in experiment [2] were -9.19% and -7.24%, respectively. Besides, in experiment [3], the viability increase was -0.25%. Moreover, the figures for the viability in experiment [4] and in experiment [5] were 94.2% and 88.9%, respectively. In experiment [6], the inhibition is 0.385%. Moreover, the RAM network inhibition in experiment [7] is 1.34%.
Take `CN(C)C(C(=O)NC1CCCCC1)c1ccc(Cl)cc1` (stereo unspecified): the growth inhibition was -5.65% in experiment [1] and -17.6% in experiment [2]. The viability increase in experiment [3] was -3.08%. Further, the figures for the viability in experiment [4] and in experiment [5] were 80.2% and 84.2%, respectively. Moreover, the inhibition in experiment [6] is 0.575%. Further, the RAM network inhibition in experiment [7] is -0.68%.
As to `Cc1ccc(N2C(=O)c3ccc(C(=O)N4CCN(c5ccccc5F)CC4)cc3C2=O)cc1`, the growth inhibition in experiment [1] is -4.5%; in experiment [2], -2.21%. Besides, the viability increase in experiment [3] was -1.97%. For the same molecule, the viability was 90.5% in experiment [4] and 90% in experiment [5]. Further, in experiment [6], the inhibition was 1.33%. Besides, in experiment [7], the RAM network inhibition was 4.71%.
On to `COc1ccc2oc(C(=O)CCC(=O)O)c(N)c2c1`, for which the values for the growth inhibition in experiment [1] and in experiment [2] were -12.2% and 8.27%, respectively. For the same molecule, the viability increase in experiment [3] was -0.43%. For the same molecule, the viability in experiment [4] was 93.3%; in experiment [5], 92.5%. In addition, in experiment [6], the inhibition is 1.98%. The RAM network inhibition in experiment [7] was 1.31%.
